ChEMBL document CHEMBL1157559, “Synthesis and biological evaluation of novel pyrazolyl-2,4-thiazolidinediones as anti-inflammatory and neuroprotective agents” (Bioorg Med Chem, 2010)
Active and inactive are the calls of the source. The calls are words filed in the database; no cut-off is given here.

How the values were obtained:
THP-1 [1] = experiment: Cytotoxicity against LPS and IFN-gamma-stimulated human THP1 cells after 24 hrs; assay type: functional, cell-based; conditions: THP-1, 24 h
How it was run: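 THP-1 cells, 24-well, in DMEM-F12 with 5% FBS. Compound or DMSO added 15 min before LPS 0.5 µg/mL plus IFN-γ 150 U/mL. After 24 h, LDH release (fraction of Triton-lysed value, OD 490) and MTT were read. EC50 taken from curves of at least three independent experiments; the lower of the two assay values was reported.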

HL-60 = experiment: Inhibition of phagocyte respiratory burst in human HL60 cells after 6 to 7 days by luminol-induced chemiluminescence; assay type: functional, cell-based
How it was run: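 HL-60 cells differentiated 6–7 days in DMEM-F12 with 10% FBS and 1.3% DMSO, washed into serum-free, phenol red-free medium, then held 30 min at 37 °C before compound or DMSO was added. Luminol injected, 7.5 min baseline recorded, then FMLP injected (final 1 µM; luminol 5 mM; DMSO 0.5%). Chemiluminescence recorded 30 min at 37 °C; read-out was area under the curve.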

Rattus norvegicus [2] = experiment: Antiinflammatory activity in Wistar albino rat acute inflammatory model assessed as inhibition of formalin-induced paw edema at 20 mg/kg, po administered 1 hr before formalin challenge measured after 1 hr by plethysmometer relative to control; assay type: functional; parameters: scale not given: the % may be the effect or the level left
How it was run: (§1)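 Male Wistar rats, 180–200 g, groups of five. Test compound 20 mg/kg po; 1 h later 0.1 mL 2% formalin injected subplantar into left hind paw under light ether anesthesia. Paw volume by water plethysmometer at 0 and 1, 2, 3, 4 h after formalin. % inhibition = (Vt−V0)control minus (Vt−V0)treated, divided by (Vt−V0)control ×100. Mean ± SEM, ANOVA with Student–Newman–Keuls.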

Rattus norvegicus [3] = experiment: Antiinflammatory activity in Wistar albino rat sub-acute inflammatory model assessed as inhibition of turpentine oil-induced granuloma pouch exudate volume at 20 mg/kg, po 1 hr before turpentine oil challenge for 7 days assessed measured on day 8; assay type: functional
How it was run: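 Male rats 120–150 g, five per group. Subcutaneous dorsal pouch made under ether with 2 mL air, then 0.5 mL turpentine oil injected. Compound 20 mg/kg po 1 h before turpentine, then daily for seven days. On day 8 exudate drawn by syringe under anesthesia and volume measured. % inhibition = (Vcontrol − Vtreated)/Vcontrol ×100.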

Rattus norvegicus [4] = experiment: Antiinflammatory activity in Wistar albino rat acute inflammatory model assessed as inhibition of formalin-induced paw edema at 20 mg/kg, po administered 1 hr before formalin challenge measured after 2 hrs by plethysmometer relative to control; assay type: functional; parameters: scale not given: the % may be the effect or the level left; how it was run: as §1
THP-1 [5] = experiment: Inhibition of MCP1 release in human THP1 cells after 24 hrs by ELISA; assay type: functional, cell-based
How it was run: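 THP-1 cells pretreated 15 min with compound, then stimulated with LPS 0.5 µg/mL plus IFN-γ 150 U/mL. After 24 h, MCP-1 (ng/mL) measured in cell-free medium by ELISA.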

Rattus norvegicus [6] = experiment: Antiinflammatory activity in Wistar albino rat sub-acute inflammatory model assessed as inhibition of formalin-induced paw edema at 20 mg/kg, po administered daily for 7 days by plethysmometer relative to control; assay type: functional; conditions: 168 h
How it was run: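 Rats dosed orally at 20 mg/kg daily for 7 consecutive days. 0.1 mL 2% formalin given subplantar in left hind paw under light ether 1 h after the first oral dose, with a second injection on day 3. Paw edema weight (g) measured on day 8. % inhibition = (control − treated)/control ×100. Groups of five.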

Rattus norvegicus [7] = experiment: Antiinflammatory activity in Wistar albino rat acute inflammatory model assessed as inhibition of formalin-induced paw edema at 20 mg/kg, po administered 1 hr before formalin challenge measured after 4 hrs by plethysmometer relative to control; assay type: functional; parameters: scale not given: the % may be the effect or the level left; how it was run: as §1
Rattus norvegicus [8] = experiment: Antiinflammatory activity in Wistar albino rat acute inflammatory model assessed as inhibition of formalin-induced paw edema at 20 mg/kg, po administered 1 hr before formalin challenge measured after 3 hrs by plethysmometer relative to control; assay type: functional; parameters: scale not given: the % may be the effect or the level left; how it was run: as §1
Rattus norvegicus [9] = experiment: Antiinflammatory activity in po dosed Wistar albino rat acute inflammatory model assessed as inhibition of formalin-induced paw edema administered 1 hr before formalin challenge measured after 3 hrs by plethysmometer; assay type: functional
How it was run: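 Rats dosed orally at 5, 10, 20, 40 and 50 mg/kg body weight. Edema volume inhibition measured 3 h after subplantar formalin (2%, 0.1 mL), and ED50 determined from these doses.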

[10] = Acute toxicity in po dosed Swiss albino mouse after 24 hrs; assay type: organism-based; conditions: in vivo, read-out: ALD50
How it was run: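 Four groups of five Swiss albino mice (20–30 g), fasted 24 h beforehand, given compounds orally at graded doses of 0–300 mg/kg. Mortality recorded at each dose level after 24 h to estimate the acute lethal dose (ALD50).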

Rattus norvegicus [11] = experiment: Gastrointestinal toxicity in Wistar albino rat assessed as ulceration at 100 mg/kg/day, po administered twice daily for 3 days; assay type: organism-based; parameters: route oral; conditions: in vivo, 72 h
How it was run: (§2)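 Male rats 180–200 g, groups of five, fasted 12 h with water available. Compounds given orally as two equal doses at 0 and 12 h, 100 mg/kg per day, for three successive days; vehicle control 1% gum acacia. Rats killed 6 h after last dose. Stomach opened along greater curvature, washed with cold saline and inspected under 3× lens for hyperemia, hemorrhage, erosions or ulcers.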

SH-SY5Y [12] = experiment: Neuroprotective activity in human SH-SY5Y cells assessed as inhibition of LPS, IFN-gamma-stimulated THP1 cellular supernatant-induced cytotoxicity after 72 hrs by LDH assay; assay type: functional, cell-based
How it was run: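 SH-SY5Y cells plated 24 h, then medium replaced with supernatant from THP-1 cells stimulated with LPS + IFN-γ for 48 h. Compound added directly to the SH-SY5Y cells at the time of transfer. Cell death measured by LDH release after 72 h; 4–6 independent experiments.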

SH-SY5Y [13] = experiment: Antineurotoxicity in human SH-SY5Y cells assessed as inhibition human THP1 cell supernatant-induced cytotoxicity compound pretreated 24 to 48 hrs to THP1 cells measured after 72 hrs of supernatant addition; assay type: functional, cell-based
How it was run: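 THP-1 cells in DMEM-F12 with 5% FBS, pretreated 15 min with compound or DMSO, then stimulated with LPS 0.5 µg/mL plus IFN-γ 150 U/mL for 24 or 48 h. Cell-free supernatant transferred to SH-SY5Y cells plated 24 h earlier. After 72 h, viability by LDH release and MTT. IC50 from curves of at least three independent experiments.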

SH-SY5Y [14] = experiment: Neuroprotective activity in human SH-SY5Y cells assessed as inhibition of H2O2-induced cytotoxicity after 72 hrs by LDH assay; assay type: functional, cell-based
How it was run: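 SH-SY5Y cells plated in DMEM-F12 with 5% FBS. After 24 h, medium replaced with medium containing H2O2 (500 µM in methods, 250 µM in figure legend), and compound added directly at that time. Cell death measured by LDH release 72 h later.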

[15] = molecular target: T1, Prostaglandin G/H synthase 1 (Ovis aries) (UniProt P05979); experiment: Inhibition of ovine COX1 at 10 uM
T1 sequence (whole entry): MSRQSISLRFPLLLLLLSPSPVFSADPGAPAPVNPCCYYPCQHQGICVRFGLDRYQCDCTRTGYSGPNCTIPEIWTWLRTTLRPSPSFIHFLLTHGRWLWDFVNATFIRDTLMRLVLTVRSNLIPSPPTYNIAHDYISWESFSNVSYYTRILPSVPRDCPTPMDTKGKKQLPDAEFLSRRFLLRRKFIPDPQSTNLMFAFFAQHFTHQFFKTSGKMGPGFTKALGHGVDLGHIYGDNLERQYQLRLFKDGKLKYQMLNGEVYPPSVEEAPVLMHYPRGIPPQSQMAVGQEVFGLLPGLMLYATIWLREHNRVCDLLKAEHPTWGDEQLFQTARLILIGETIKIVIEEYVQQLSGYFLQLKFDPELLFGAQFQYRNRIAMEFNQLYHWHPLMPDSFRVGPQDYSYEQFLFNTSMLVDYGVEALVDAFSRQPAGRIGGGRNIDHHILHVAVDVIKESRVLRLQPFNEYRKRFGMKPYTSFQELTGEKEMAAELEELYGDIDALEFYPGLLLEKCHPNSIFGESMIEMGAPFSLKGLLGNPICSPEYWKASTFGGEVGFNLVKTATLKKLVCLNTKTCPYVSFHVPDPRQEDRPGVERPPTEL
How it was run: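 Kit assay with ovine COX-1, run per manufacturer's protocol. Read-out was percent inhibition of prostaglandin production, with compound at 10 µM and three experiments.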

Rattus norvegicus [16] = experiment: Gastrointestinal toxicity in Wistar albino rat assessed as hyperemia at 100 mg/kg/day, po administered twice daily for 3 days; assay type: organism-based; parameters: route oral; conditions: in vivo, 72 h; how it was run: as §2
[17] = molecular target: T2, Prostaglandin G/H synthase 2 (Homo sapiens) (UniProt P35354); conditions: at 10 µM
T2 sequence (whole entry): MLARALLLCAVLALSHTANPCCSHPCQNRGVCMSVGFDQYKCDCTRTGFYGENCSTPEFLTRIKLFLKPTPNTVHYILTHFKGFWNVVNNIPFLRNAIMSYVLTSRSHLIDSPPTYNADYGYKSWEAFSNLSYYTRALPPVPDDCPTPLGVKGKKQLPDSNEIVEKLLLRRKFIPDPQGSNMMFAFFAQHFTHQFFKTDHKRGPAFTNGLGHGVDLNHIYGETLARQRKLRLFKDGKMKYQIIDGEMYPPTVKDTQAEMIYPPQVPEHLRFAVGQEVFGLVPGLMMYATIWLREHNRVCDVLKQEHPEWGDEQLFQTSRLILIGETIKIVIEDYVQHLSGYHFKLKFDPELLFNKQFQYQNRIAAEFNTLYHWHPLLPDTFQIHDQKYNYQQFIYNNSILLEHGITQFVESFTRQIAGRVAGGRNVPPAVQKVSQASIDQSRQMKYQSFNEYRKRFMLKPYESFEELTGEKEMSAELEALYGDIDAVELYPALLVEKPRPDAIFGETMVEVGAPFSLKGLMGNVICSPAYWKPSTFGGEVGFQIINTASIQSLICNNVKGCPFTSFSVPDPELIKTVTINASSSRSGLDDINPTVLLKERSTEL

Compound	EC50 (THP-1 [1]) [µM]	inhibition (THP-1 [5])	LD50 at 24 h [10] [mg/kg]	IC50 (SH-SY5Y [13]) [µM]	other results
O=C1NC(=O)/C(=C/c2cn(-c3ccccc3)nc2-c2ccc(Cl)cc2)S1	> 100	inactive	> 300	–	IC50 (HL-60): 0.8 µM; Activity (Rattus norvegicus [2]): 41%; inhibition in vivo at 20 mg/kg (Rattus norvegicus [3]): 44%; Activity (Rattus norvegicus [4]): 50%; inhibition in vivo at 20 mg/kg (Rattus norvegicus [6]): 42%; Activity (Rattus norvegicus [7]): 74%; Activity (Rattus norvegicus [8]): 74%; ED50 (Rattus norvegicus [9]): 13 mg/kg
CCCN1C(=O)S/C(=C\c2cn(-c3ccccc3)nc2-c2ccccc2)C1=O	> 100	inactive	> 300	–	–
C=CCN1C(=O)S/C(=C\c2cn(-c3ccccc3)nc2-c2ccc(Cl)cc2)C1=O	120	inactive	> 300	10	Activity (Rattus norvegicus [11]): 0%; inhibition (SH-SY5Y [12]): inactive; Activity (Rattus norvegicus [2]): 53%; inhibition in vivo at 20 mg/kg (Rattus norvegicus [3]): 50%; inhibition (SH-SY5Y [14]): inactive; Activity (Rattus norvegicus [4]): 63%; inhibition [15]: 26.5%; Activity (Rattus norvegicus [16]): Non-toxic; inhibition [17]: 13.6%; inhibition in vivo at 20 mg/kg (Rattus norvegicus [6]): 47%; Activity (Rattus norvegicus [7]): 66%; Activity (Rattus norvegicus [8]): 72%; ED50 (Rattus norvegicus [9]): 15.4 mg/kg
Cc1ccc(-c2cc(C(F)(F)F)nn2-c2ccc(S(N)(=O)=O)cc2)cc1 [CELECOXIB]	50	inactive	–	5	Activity (Rattus norvegicus [11]): 0%; Activity (Rattus norvegicus [2]): 41%; inhibition in vivo at 20 mg/kg (Rattus norvegicus [3]): 54%; Activity (Rattus norvegicus [4]): 50%; inhibition in vivo at 20 mg/kg (Rattus norvegicus [6]): 50%; Activity (Rattus norvegicus [7]): 68%; Activity (Rattus norvegicus [8]): 60%; ED50 (Rattus norvegicus [9]): 14.3 mg/kg
CCCN1C(=O)S/C(=C\c2cn(-c3ccccc3)nc2-c2ccc(Cl)cc2)C1=O	> 100	inactive	> 300	–	–
C=CCN1C(=O)S/C(=C\c2cn(-c3ccccc3)nc2-c2ccccc2)C1=O	> 100	inactive	> 300	50	–
O=C1S/C(=C\c2cn(-c3ccccc3)nc2-c2ccccc2)C(=O)N1Cc1ccc(Cl)cc1	50	inactive	> 300	80	–
O=C1S/C(=C\c2cn(-c3ccccc3)nc2-c2ccc(Cl)cc2)C(=O)N1Cc1ccc(Cl)cc1	4	inactive	> 300	–	–
O=C1S/C(=C\c2cn(-c3ccccc3)nc2-c2ccc(Cl)cc2)C(=O)N1Cc1cccc(Br)c1	5	inactive	> 300	8	–
O=C1S/C(=C\c2cn(-c3ccccc3)nc2-c2ccccc2)C(=O)N1Cc1ccccc1	> 100	inactive	> 300	–	–
COc1ccc2c(c1)c(CC(=O)O)c(C)n2C(=O)c1ccc(Cl)cc1 [INDOMETHACIN]	–	–	–	–	Activity (Rattus norvegicus [11]): 100%
O=C1S/C(=C\c2cn(-c3ccccc3)nc2-c2ccc(Cl)cc2)C(=O)N1Cc1ccccc1	1	inactive	> 300	8	–
O=C1NC(=O)/C(=C/c2cn(-c3ccccc3)nc2-c2ccccc2)S1	50	inactive	> 300	–	IC50 (HL-60): 8 µM; Activity (Rattus norvegicus [2]): 35%; inhibition in vivo at 20 mg/kg (Rattus norvegicus [3]): 53%; Activity (Rattus norvegicus [4]): 38%; inhibition in vivo at 20 mg/kg (Rattus norvegicus [6]): 53%; Activity (Rattus norvegicus [7]): 43%; Activity (Rattus norvegicus [8]): 43%; ED50 (Rattus norvegicus [9]): 21.3 mg/kg
O=C1S/C(=C\c2cn(-c3ccccc3)nc2-c2ccccc2)C(=O)N1Cc1cccc(Br)c1	> 100	inactive	> 300	–	–
